Shown are actives, neighbours in structure and some others; about 3% of the full set was active somewhere.
SR-BI uptake up: activators of SR-BI mediated DiI-HDL uptake, primary screen, ldlA[mSR-BI] CHO cells, DiI fluorescence; activation, % at 12.5 µM; hit rate 0.096% among 320,000; 3 h; 100 = double the neutral-control signal;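 active means mean replicate activation of at least 60% and every replicate at or above 60%; inconclusive means mean or all-replicate condition met, but not both; inactive means mean below 60% and not all replicates reaching 60%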;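 further: 0% = median plate neutral-control signal and 100% = twice that signal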
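Test system: SR-BI-overexpressing, LDLR-lacking CHO cells; Medium: Ham's F12 with 0.5% BSA, HEPES 25 mM, pH 7.4; Schedule: 3 h, 37 °C; Technique: bottom-read fluorescence, 550/595 nm.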
SR-BI DiI inh: inhibitors of SR-BI mediated HDL lipid uptake, primary screen, ldlA[mSR-BI] cells, fluorescence, single point; Scavenger receptor class B member 1 (Mus musculus), Q61009; ldlA[mSR-BI] CHO cells, DiI-HDL uptake fluorescence, 3 h; inhibition, % at 12.5 µM; hit rate 0.96% among 320,000; AID 488896, 2010;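 active means mean replicate inhibition of at least 70% and a set share of replicates each scoring 70 or more; inconclusive means meets just one of the two criteria; inactive means fails both criteria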;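 further: 0% = median of neutral control wells and 100% = median of positive control wells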
TMEM16A act: TMEM16A chloride channel activators or potentiators, primary screen, cell-based, HTS; Anoctamin-1 (Mus musculus), Q8BHY3; HEK293 TMEM16A/YFP-H148Q/I152L, iodide quench fluorescence; hits give low values; B-score at 10 µM; hit rate 0.3% among 340,000;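 active means fluorescence-ratio B-score plate-corrected deviation score at least 3 library SD below zero, with starting fluorescence score within 5 deviations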;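 further: channel opened by trigger with iodide after compound preincubation; score built on the fluorescence ratio of max minus min over baseline; more negative score means more quench and so TMEM16A activation or potentiation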
Target sequence (Q8BHY3 whole entry, looked up): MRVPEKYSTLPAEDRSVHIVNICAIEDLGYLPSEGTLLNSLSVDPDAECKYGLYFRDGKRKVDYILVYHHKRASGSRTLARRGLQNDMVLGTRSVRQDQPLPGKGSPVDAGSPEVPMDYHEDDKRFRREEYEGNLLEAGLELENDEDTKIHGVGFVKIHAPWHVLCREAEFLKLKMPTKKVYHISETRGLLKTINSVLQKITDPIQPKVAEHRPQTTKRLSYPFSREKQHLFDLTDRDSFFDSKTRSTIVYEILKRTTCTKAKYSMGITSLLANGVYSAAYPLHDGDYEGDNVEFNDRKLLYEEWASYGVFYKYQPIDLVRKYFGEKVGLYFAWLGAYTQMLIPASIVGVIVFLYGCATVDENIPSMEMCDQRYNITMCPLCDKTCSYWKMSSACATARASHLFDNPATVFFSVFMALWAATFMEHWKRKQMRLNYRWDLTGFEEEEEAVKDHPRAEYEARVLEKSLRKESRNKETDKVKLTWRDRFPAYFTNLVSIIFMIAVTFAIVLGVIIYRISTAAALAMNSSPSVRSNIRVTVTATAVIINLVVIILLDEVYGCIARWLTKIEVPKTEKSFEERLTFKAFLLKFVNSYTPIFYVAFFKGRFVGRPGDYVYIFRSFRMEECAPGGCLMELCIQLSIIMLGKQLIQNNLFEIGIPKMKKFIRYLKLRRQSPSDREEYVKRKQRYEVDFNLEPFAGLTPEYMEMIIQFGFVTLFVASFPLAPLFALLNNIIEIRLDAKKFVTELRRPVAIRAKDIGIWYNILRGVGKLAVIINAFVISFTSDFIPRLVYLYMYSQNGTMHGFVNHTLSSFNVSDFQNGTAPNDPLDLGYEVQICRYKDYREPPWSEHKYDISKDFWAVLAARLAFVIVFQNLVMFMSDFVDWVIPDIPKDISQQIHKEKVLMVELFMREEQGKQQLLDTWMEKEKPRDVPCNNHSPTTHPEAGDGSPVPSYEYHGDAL
Kir21 block: inhibitors of mouse Kir2.1 inward-rectifier potassium channel; HEK293-Kir2.1, FluxOR thallium flux fluorescence; hits give low values; B-score at 10 µM; hit rate 0.85% among 310,000; Inward rectifier potassium channel 2 (Mus musculus), P35561;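 active means fluorescence ratio B-score at or below minus 3 SD of library scores, with starting-brightness B-score within 2 SD, cut at about -4.2 in these data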;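 further: channel flux triggered by added potassium and thallium sulfate stimulus; B-score of peak minus minimum fluorescence over baseline after thallium stimulus; more negative B-score means stronger Kir2.1 block with less thallium influx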
TMEM16A inh: TMEM16A chloride channel inhibitors, primary screen, cell-based, HTS. Anoctamin-1 (Mus musculus), Q8BHY3. hit rate 1.2% among 310,000. HEK293 TMEM16A/YFP iodide influx fluorescence, ionomycin. normalized B-score (activity score, 25-100; higher = stronger inhibition) at 10 µM;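 active means ratio plate-corrected score three or more library SD toward inhibition, starting fluorescence score within five deviations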;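 further: score derived from kinetic fluorescence span divided by baseline fluorescence per well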
FID counter: compounds displacing fluorescent DNA intercalator, primary screen, artefact control for HCV NS3 helicase inhibitor project, biochemical, FID fluorescence; DNA fluorescent intercalator displacement; inhibition, % at 7.9 µM; hit rate 0.17% among 290,000; AID 1845, 2009; in the data active means inhibition above about 37%;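 further: 0% = vehicle and 100% = reference compound; higher means more ethidium bromide displaced from hairpin DNA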
TMEM16A reconf: TMEM16A chloride channel inhibitors, confirmation, cell-based, re-confirmation | AID 652189, 2013 | shares compounds with TMEM16A inh | hit rate 39% among 2,300 | HEK293 TMEM16A/YFP-H148Q, iodide quench fluorescence; ionomycin added to raise cell calcium | inhibition, % at 10 µM;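 active means mean duplicate percent inhibition, scaled so buffer wells are 0 and the reference blocker 100, over three buffer SD above buffer mean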
TMEM16A Ca cntr: calcium mobilization in TMEM16A/YFP HEK293 cells, confirmation, counter-screen for TMEM16A inhibitor project; shares compounds with TMEM16A inh; hit rate 2% among 2,300; AID 652231, 2013; Fluo4 calcium mobilization; calcium response (% of ionomycin), % at 10 µM;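 active means duplicate-averaged calcium signal over 20% of the ionomycin maximum, relative to buffer baseline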;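 further: each well's signal is peak minus trough fluorescence divided by its pre-addition baseline; 0% = buffer wells and 100% = ionomycin wells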
Parental YFP cnt: iodide YFP quench changes in parental YFP-HEK293, counter-screen for TMEM16A inhibitor project, cell-based; shares compounds with TMEM16A inh; ionomycin; YFP ratio F(max-min)/F0 at 10 µM; 2,300 tested, under 10 active;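 active means yellow fluorescent protein signal ratio exceeding the buffer control mean by over 5 SD of those controls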;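 further: ratio is mean of duplicate wells from kinetic YFP trace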
ClC-1 inh: ClC-1 chloride channel inhibition, selectivity assay for TMEM16A inhibitor project, cell-based, voltage-dependent ClC-1 | shares compounds with TMEM16A inh | CHO ClC-1-YFP, iodide influx fluorescence quench; iodide control reads 0, buffer control 100 | ratio percent, % at 10 µM | 2,300 tested, under 10 active | AID 652236, 2013;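 active means duplicate-mean ratio percent above the mean of iodide-only control wells, which defines zero, plus 5 of their SD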;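 further: higher percent means stronger block of ClC-1 iodide influx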
Starred values were filed as active, the others as inactive; i = inactive; ? = inconclusive; . = no result shown.

SMILES | SR-BI uptake up | SR-BI DiI inh | TMEM16A act | Kir21 block | TMEM16A inh | FID counter | TMEM16A reconf | TMEM16A Ca cntr | Parental YFP cnt | ClC-1 inh
O=C(CN1C(=O)S/C(=C\c2ccccc2)C1=O)Nc1cc([N+](=O)[O-])ccc1O | -25 | 25 | i | 1.8 | 100* | 43* | 22%* | i | -1 | -11
CCCC/C(C)=N\NC(=O)CNS(=O)(=O)c1ccc([N+](=O)[O-])cc1 | . | -25 | i | -1.8 | 25* | -3 | i | i | -0.93 | 2
Cc1cccc(OCC(=O)NNc2c3ccccc3nc3ccccc23)c1 | -1 | 1 | i | 0.42 | 25* | -10 | i | i | -1.1 | -4
O=C(Nc1cccc(S(=O)(=O)N2CCCCC2)c1)c1ccc(OCC2CCCO2)cc1 (stereo unspecified) | -28 | 28 | i | 1.5 | 25* | -23 | i | i | -1 | -14
O=C(c1cc(-c2ccccc2)nc2ccccc12)N1CCCC1 | -18 | 18 | i | 0.8 | i | -21 | . | . | . | .
COc1cc(CNCc2ccc(OC)cc2OC)cc(OC)c1 | -19 | 19 | i | -1.6 | i | 12 | . | . | . | .
O=C(NNC(=S)Nc1ccc(Cl)c(Cl)c1)c1cccc([N+](=O)[O-])c1 | . | . | i | -1.4 | 100* | -4 | 78%* | i | -0.85 | -14
c1cc2c3c(cccc3c1)-c1cnccc1-2 | 8 | -8 | i | . | . | . | . | . | . | .
CN(C(=O)c1cccc(NC(=O)Cc2ccc(NC(=O)C3CCCN(C(=O)C4CCC4)C3)cc2)c1)C1CCCC1 (stereo unspecified) | -69 | 69 | . | . | . | . | . | . | . | .
COCCn1c(-c2ccc(Br)cc2)csc1=Nc1cccnc1 | -19 | 19 | i | 0.81 | 25* | -27 | 34%* | i | -1 | -20
O=C(CCC1CCCCC1)Nc1ccccc1-c1ccccc1 | 0 | 0 | i | -1.2 | 100* | -18 | 26%* | i | -0.79 | -5
COC(=O)c1cc(COc2ccc3oc(C)c(C(=O)OC)c3c2)c(C)o1 | -17 | 17 | i | -0.39 | 100* | -4 | i | i | -1.2 | -11
Cc1ccccc1C(=O)N1CCN(c2ccc(NC(=O)c3ccco3)cc2Cl)CC1 | -52 | 52 | i | 1.1 | 100* | -36 | i | i | -1 | -6
CC1=CN2C(=N)/C(=C\c3cn(CCCOc4ccccc4)c4ccccc34)C(=O)N=C2S1 | -62 | 62 | i | 0.05 | i | 2 | . | . | . | .
CC(c1ccco1)N(C(=O)c1ccccc1NS(=O)(=O)c1ccc(Cl)c([N+](=O)[O-])c1)c1ccccn1 (stereo unspecified) | 9 | -9 | i | 0.33 | 100* | -22 | 26%* | i | -0.91 | -22
O=S(=O)(Nc1nc2ccccc2s1)c1ccc(Br)s1 | 8 | -8 | i | 2 | 100* | -28 | 24%* | i | -0.9 | -4
COc1ccc(/C=N\NC(=O)c2sccc2C)cc1Cn1nc(C)cc1C | 7 | -7 | i | -0.07 | i | -39 | . | . | . | .
CCCC(CCC)C(=O)Nc1c[nH]c(=O)[nH]c1=O | 4 | -4 | i | -0.19 | 100* | -5 | i | i | -0.99 | -22
C/C(=N/NS(=O)(=O)c1ccc(Cl)cc1)c1cccc(O)c1 | -13 | 13 | i | 0.2 | i | 0 | . | . | . | .
Cn1nc(C(F)(F)F)c(C#N)c1N1CCN(c2ccc(F)cc2)CC1 | -58 | 58 | i | -0.01 | 25* | -3 | i | i | -1.3 | -12
O=C(OCc1ccc(F)cc1)c1cc(S(=O)(=O)N2CCCCC2)ccc1N1CCOCC1 | -3 | 3 | i | -1.4 | i | . | . | . | . | .
COc1ccc(CN2C(=O)c3ccccc3C(/C=N\OCc3ccc(C)cc3)C2=O)cc1 (stereo unspecified) | -22 | 22 | i | -0.26 | i | -2 | 26%* | i | -1.3 | -6
N#CC1=C(N)NC(SCC(=O)c2ccc(Br)cc2)=C(C#N)C12CCCCC2 | -26 | 26 | i | -1.1 | 100* | -3 | 53%* | i | -0.81 | -23
O=C(CCNC(=O)C1CCN(S(=O)(=O)c2ccc(F)cc2)CC1)NCc1ccc(Cl)cc1 | 10 | -10 | i | -0.66 | i | -31 | . | . | . | .
COc1ccc(OC)c(NC(=O)c2csc(Cl)c2OC)c1 | -62 | 62 | i | 1.2 | i | -27 | . | . | . | .
SMILES | SR-BI uptake up | SR-BI DiI inh | TMEM16A act | Kir21 block | TMEM16A inh | FID counter | TMEM16A reconf | TMEM16A Ca cntr | Parental YFP cnt | ClC-1 inh
COc1cccc(OCCNS(=O)(=O)c2ccccc2[N+](=O)[O-])c1 | -5 | 5 | i | . | . | . | . | . | . | .
COCCN1CCN(c2cc(-c3ccccc3)nc3cc(-c4cccc(F)c4)nn23)CC1 | -42 | 42 | i | -0.56 | 100* | 3 | i | i | -1.1 | -9
COc1ccc2c(C(=O)c3ccc(C)cc3)n(CCCC(N)=O)[n+]([O-])c2c1 | 1 | -1 | i | 1.1 | i | . | . | . | . | .
O=C(NC1CCCCC1)C(c1ccc2ncccc2c1)N(Cc1ccc2c(c1)OCO2)C(=O)c1ccc2c(c1)OCCO2 (stereo unspecified) | 2 | -2 | i | -0.22 | i | -14 | . | . | . | .
COc1cccc(-c2nc(N3CCCC3)c3ccccc3n2)c1O | -51 | 50 | i | -1.7 | i | -4 | . | . | . | .
NS(=O)(=O)c1ccc(OC(=O)CNC(=O)OCc2ccccc2)cc1 | 3 | -3 | i | -1.4 | i | . | . | . | . | .
COc1ccc(CCNC(=O)Cn2cnc3sc(C)c(-c4ccc(F)cc4)c3c2=O)cc1OC | -36 | 36 | i | -1.3 | i | -15 | . | . | . | .
N#C/C(=C\c1ccc(Sc2nc3ccccc3[nH]2)o1)c1ccccc1 | 3 | -3 | i | 0.87 | 100* | -3 | 22%* | i | -0.93 | -20
CCc1nnc(NC(=O)CSc2nnc(-c3ccccc3OC)n2-c2ccc(C)cc2)s1 | 30 | -30 | i | 0 | i | -37 | . | . | . | .
C=CCNC(=O)c1ccc([N+](=O)[O-])c(Cl)c1 | 6 | -6 | i | 1.8 | i | 0 | . | . | . | .

Assay outcomes as filed in PubChem.
